Results reported in ChEMBL document CHEMBL1145453, “Abietane diterpenes from Salvia miltiorrhiza inhibit the activation of hypoxia-inducible factor-1” (J Nat Prod, 2007).

Columns and labels:
AGS [1] = experiment: Viability of human AGS cells under normoxic conditions after 24 hrs by MTT assay; type: functional, cell-based
How it was run: (§1)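 Cells seeded 5 × 10^4/well, settled 3 h at 37 °C, then exposed to a concentration range of compound under normoxia or hypoxia (1% O2) for 24 h. MTT (10 µL of 5 mg/mL stock) added for 4 h, formazan dissolved in DMSO, absorbance at 570 nm; LD50 derived, mean ± SD of three experiments.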

[2] = target: T1, Hypoxia inducible factors; HIF-1-alpha, HIF-2-alpha (Homo sapiens, UniProt Q16665+Q99814); experiment: Inhibition of HIF1 activation in human AGS cells assessed as inhibition of hypoxia-induced luciferase expression after 16 hrs by reporter assay; type: cell-based
How it was run: (§2)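 Cells transiently cotransfected with pGL3-HRE-luciferase (six HRE copies from human VEGF gene) plus pRL-CMV, plated at 5 × 10^4 cells/well, grown 48 h, then exposed to varied compound concentrations (up to 20 µM) for 16 h at 1% O2/94% N2/5% CO2, 37 °C. Dual-luciferase read-out, firefly normalized to Renilla; IC50 from mean ± SD of three experiments; 17-DMAG positive control.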

[3] = Viability of human Hep3B cells under normoxic conditions after 24 hrs by MTT assay; type: functional, cell-based, Hep 3B2; how it was run: as §1
[4] = target: T1, Hypoxia inducible factors; HIF-1-alpha, HIF-2-alpha; experiment: Inhibition of HIF1 activation in human Hep3B cells assessed as inhibition of hypoxia-induced luciferase expression after 16 hrs by reporter assay; type: cell-based; conditions: hep 3b2; how it was run: as §2
[5] = Viability of human Hep3B cells under hypoxic conditions after 24 hrs by MTT assay; type: functional, cell-based, Hep 3B2; how it was run: as §1
AGS [6] = experiment: Viability of human AGS cells under hypoxic conditions after 24 hrs by MTT assay; type: functional, cell-based; how it was run: as §1
Hep 3B2 [7] = experiment: Inhibition of hypoxia-induced HIF1alpha accumulation in Hep3B cells; type: functional, cell-based; conditions: Homo sapiens
How it was run: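 Hep3B cells plated at 1.5 × 10^5 cells per cm2, grown overnight at 37 °C, exposed to a range of concentrations for 1 h, then held 12 h hypoxic (1% O2, 94% N2, 5% CO2, 37 °C). HIF-1α was measured in total lysates (50 µg) by Western blot after 6% SDS-PAGE with rabbit anti-HIF-1α, with ECL detection. TOPO I served as loading control.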

[8] = Suppression of hypoxia-induced VEGF mRNA expression in Hep3B cells after 1 hr by RT-PCR; type: functional, cell-based; conditions: Homo sapiens; Hep 3B2; in the assay text read “after 16 hr” for “after 1 hr”
How it was run: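 Hep3B cells pretreated 1 h with graded compound concentrations, then held 16 h under hypoxia (1% O2, 94% N2, 5% CO2, 37 °C). Total RNA isolated and VEGF transcript detected by RT-PCR, product identity confirmed by sequencing.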

Hep 3B2 [9] = experiment: Inhibition of hypoxia-induced secreted VEGF levels in Hep3B cells after 16 hr by ELISA; conditions: Homo sapiens

| Compound | IC50 (AGS [1]) [µM] | IC50 [2] [µM] | IC50 [3] [µM] | IC50 [4] [µM] | IC50 [5] [µM] | IC50 (AGS [6]) [µM] | IC50 (Hep 3B2 [7]) [µM] | Activity [8] | IC50 (Hep 3B2 [9]) [µM] |
| --- | --- | --- | --- | --- | --- | --- | --- | --- | --- |
| Cc1cccc2c3c(ccc12)C(=O)C(C(C)C)=CC3=O [12-DEOXYTANSHINQUINONE B] | 21.6 | 15.1 | > 50 | 10.6 | – | – | – | – | – |
| CO[C@H]1/C=C\C=C(/C)C(=O)NC2=CC(=O)C(NCCN(C)C)=C(C[C@@H](C)C[C@H](OC)[C@H](O)[C@@H](C)/C=C(\C)[C@@H]1OC(N)=O)C2=O [ALVESPIMYCIN] | – | 0.036 | > 50 | 0.061 | – | – | – | – | – |
| C[C@H]1COC2=C1C(=O)C(=O)c1c2ccc2c1CCCC2(C)C [CRYPTOTANSHINONE] | 13.5 | 1.58 | > 30 | 1.36 | > 30 | 10.2 | – | – | – |
| Cc1cccc2c3c(ccc12)C(=O)C(C(C)CO)=C(O)C3=O (stereo unspecified) [DANSHENXINKUN A] | > 50 | > 20 | > 50 | > 20 | – | – | – | – | – |
| Cc1cccc2c3c(ccc12)C(=O)C(=O)C1=C3OC[C@H]1C [DIHYDROISOTANSHINONE II] | > 50 | > 20 | > 50 | > 20 | – | – | – | – | – |
| Cc1cccc2c3c(ccc12)C1=C(C(=O)C3=O)[C@@H](C)CO1 [DIHYDROTANSHINONE I] | > 50 | 2.05 | > 50 | 2.29 | > 50 | 47.7 | 3.2 | – | – |
| COC(=O)[C@@]1(C)CCCc2c1ccc1c2C(=O)C(=O)c2c(C)coc2-1 [METHYL TANSHINONATE] | > 50 | 7.48 | > 50 | 7.34 | – | – | – | – | – |
| C[C@H](CO)C1=C(O)C(=O)c2c(ccc3c2CCCC3(C)C)C1=O [NEOCRYPTOTANSHINONE] | > 50 | 12.7 | > 50 | > 20 | – | – | – | – | – |
| CC(C)C1=CC(=O)c2c(ccc3c2C=CCC3(C)C)C1=O [SIBIRIQUINONE A] | 35.7 | 0.34 | > 50 | 0.28 | > 50 | 21.2 | 0.4 | Dose-dependent effect | 3.5 |
| CC(C)C1=CC(=O)c2c(ccc3c2CCCC3(C)C)C1=O [SIBIRIQUINONE B] | > 50 | 3.36 | > 50 | 3.18 | > 50 | > 50 | – | – | – |
| Cc1coc2c1C(=O)C(=O)c1c-2ccc2c1CCCC2(C)C [TANSHINONE IIA] | 10 | 7.53 | > 50 | 6.18 | > 50 | 6.8 | – | – | – |
| Cc1coc2c1C(=O)C(=O)c1c-2ccc2c(C)cccc12 [TANSHINONE I] | > 50 | 12.5 | > 50 | 8.51 | – | – | – | – | – |
